Screens: PubChem BioAssay, several laboratories
VLA-4 inh = inhibition in a human VLA-4 binding assay; inhibition, % (about 7 µM as worked out from the volumes in the protocol); actives 0.2% (n = 330,000); AID 2557; VLA-4 expressing cells, ligand binding flow cytometry; P13612; in the data active = inhibition above about 50%
Platelet DG rel = modulates dense granule release in human platelets; inhibition, %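 (compounds screened at 7.5 µM in platelet-rich plasma)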; actives 0.22% (n = 300,000); human platelet-rich plasma, SFLLRN dense granule ATP release, luminescence; AID 1663;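 active = mean replicate score, as percent of positive control, at or above 50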
Rce1 inh = blocks yeast Ras-converting enzyme; Q03530; yeast membranes, quenched prenylated peptide cleavage fluorescence; calls only; actives 0.27% (n = 290,000); AID 2563;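 active = fall in fluorescence gain of 50% or more versus controls, with final raw signal at or below 3038400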
Target sequence (Q03530 whole entry, looked up): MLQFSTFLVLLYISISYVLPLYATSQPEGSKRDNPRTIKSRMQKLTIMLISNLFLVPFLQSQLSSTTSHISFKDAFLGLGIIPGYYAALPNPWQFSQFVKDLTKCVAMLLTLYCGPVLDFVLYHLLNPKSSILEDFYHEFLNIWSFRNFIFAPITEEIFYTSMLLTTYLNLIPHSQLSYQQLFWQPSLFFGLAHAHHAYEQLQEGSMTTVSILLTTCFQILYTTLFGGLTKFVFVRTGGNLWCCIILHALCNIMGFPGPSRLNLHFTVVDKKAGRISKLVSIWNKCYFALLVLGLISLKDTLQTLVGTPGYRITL
TAAR1 antagonist = antagonists of human TAAR1; Q96RJ0; CHO RD-HGA16 TAAR1, Fluo-8 calcium fluorescence, antagonist; inhibition, % at 3 µM; actives 1.5% (n = 360,000);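 active = inhibition above a per-plate cutoff, the mean inhibition of test compounds on that plate plus 3 SD, cut at about 49% in these data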
Target sequence (Q96RJ0 whole entry, looked up): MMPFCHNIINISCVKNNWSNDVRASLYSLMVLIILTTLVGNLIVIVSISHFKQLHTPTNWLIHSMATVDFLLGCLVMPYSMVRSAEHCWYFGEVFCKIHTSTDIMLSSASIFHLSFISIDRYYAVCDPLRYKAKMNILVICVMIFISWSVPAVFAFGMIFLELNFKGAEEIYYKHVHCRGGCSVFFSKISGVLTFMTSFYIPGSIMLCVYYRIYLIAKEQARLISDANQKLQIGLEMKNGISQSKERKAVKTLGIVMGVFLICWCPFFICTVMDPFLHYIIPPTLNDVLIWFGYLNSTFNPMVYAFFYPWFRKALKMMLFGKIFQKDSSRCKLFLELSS
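System: CHO RD-HGA16 cells bearing hTAAR1. Reagent: EC80 β-phenethylamine stimulus. Schedule: seeding 17-24 h prior, 75-min 37 °C, 30-min RT dye loading. Signal: Fluo-8 intracellular calcium dye fluorescence, real-time kinetic reads. Read-out: % inhibition from peak post-agonist over basal fluorescence ratio. Benchmarks: vehicle wells and EC80 agonist wells. Replicates: n of 1.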
TAAR1 ag = human TAAR1 agonism | Q96RJ0 | AID 624467 | activation, % at 3 µM | CHO RD-HGA16 TAAR1, Fluo-8 calcium fluorescence; vehicle wells 0%, saturating PEA agonist 100% | actives 0.99% (n = 360,000);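 active = activation above the mean activation of all test compounds in the run plus 3 SD, cut at about 38% in these data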
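System: CHO RD-HGA16 cells carrying human TAAR1 plus Gα16; Incubation: 17-24 h seeding, 75 min 37 °C dye, 30 min RT; Measured by: Fluo-8 fluorescence, 5 s baseline then 140 s kinetic read; Control set: DMSO and PEA EC100; Replication: single well for each compound.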
TAAR1 ag conf = confirmation of human TAAR1 agonists; CHO RD-HGA16 TAAR1, Fluo-8 calcium fluorescence; scaled: DMSO 0%, maximal phenethylamine 100%; activation, % at 3 µM; actives 82% (n = 2,400); shares compounds with TAAR1 ag;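 active = activation above a cutoff set at the run's mean compound activation plus 3 SD, cut at about 39% in these data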
Ga16 ag counter = counter-screen for TAAR1 agonists: nonselective agonists in parental cells; shares compounds with TAAR1 ag; CHO-Ga16 parental, Fluo-8 calcium fluorescence; normalized to maximal ATP response, DMSO zero; activation, % at 3 µM; actives 50% (n = 2,400);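 active = activation above the run cutoff, the mean activation over all tested wells plus 3 SD, cut at about 12% in these data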
TAAR1 desens = counter-screen for human TAAR1 agonists: agonists that desensitize TAAR1; CHO RD-HGA16 hTAAR1, Fluo-8 calcium, beta-PEA response inhibition; AID 651951; shares compounds with TAAR1 ag; inhibition, % at 3 µM; actives 46% (n = 2,400);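 active = inhibition above the run cutoff, the mean inhibition of all test compounds plus 3 SD, cut at about 49% in these data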;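 also: beta-PEA stimulus applied at its EC80; loss of beta-PEA calcium signal after compound pretreatment read as receptor desensitization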
Ga16 antag count = nonselective Ga16 antagonism, counter-screen. AID 651952. actives 39% (n = 2,400). inhibition, % at 3 µM. CHO-Ga16 ATP-induced calcium, Fluo-8 fluorescence. shares compounds with TAAR1 ag;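 active = inhibition above the plate's mean compound inhibition plus 3 SD, computed per plate, cut at about 22% in these data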
Hits are given with their value; – = inactive; · = no result given. The list is not random: actives were taken first. Their share in the collection is about 2.6%.

SMILES	VLA-4 inh	Platelet DG rel	Rce1 inh	TAAR1 antagonist	TAAR1 ag	TAAR1 ag conf	Ga16 ag counter	TAAR1 desens	Ga16 antag count
O[C@@H](c1cc(C(F)(F)F)nc2c(C(F)(F)F)cccc12)[C@H]1CCCCN1	–	–	–	–	45.2	51.4	24.4	–	37.0
CC1C/C(=C/c2cccn2C)C(=O)/C(=C/c2cccn2C)C1 (stereo not drawn)	–	–	–	76	67	40	45	51	65
CC(NC(=O)c1cc2cc(F)ccc2[nH]1)c1ccccc1 (stereo not drawn)	–	–	–	–	–	·	·	·	·
CCCCN1CC(N2CCN(C3CCN(C)CC3)CC2)CS1(=O)=O (stereo not drawn)	·	·	·	–	–	·	·	·	·
COc1ccc(N2C(=O)CN(Cc3ccc(OC)c(OC)c3)C2=S)cc1	–	–	–	–	154	–	–	–	–
COc1ccc(S(=O)(=O)N(C)C[C@H]2Oc3c(NC(=O)CCC(F)(F)F)cccc3C(=O)N([C@H](C)CO)C[C@@H]2C)cc1	–	·	·	–	–	·	·	·	·
CCCOC1CCCN(C(=O)c2cc(Cl)c(Cl)cc2C(=O)O)C1 (stereo not drawn)	–	–	–	–	65	82	–	51	–
CC(C)(c1ccccc1)c1ccc(OCCCN2CCNCC2)cc1	–	–	–	–	50.3	–	–	–	–
O=C(CNS(=O)(=O)c1ccc([N+](=O)[O-])cc1)N/N=C\c1ccc(O)cc1	–	–	–	68	68	101	39	89	63
N#Cc1c(N)sc2c1CCN(CCc1ccccc1)C2	–	–	–	–	78.8	83.9	–	64.5	–
Cc1ccc2c(c1)c1c3n2CCN=C3CCC1	–	–	–	–	–	·	·	·	·
CCOc1ccc(CCNC(=O)COC(=O)c2cccc(S(=O)(=O)N3CCOCC3)c2)cc1OCC	–	–	–	–	–	·	·	·	·
COc1ccc2nc(SCC(=O)NC3CCCC3)c(C)cc2c1	–	–	–	–	–	·	·	·	·
Cc1cccc(C)c1NC(=O)c1ccc2sc([C@@H]3O[C@H](CO)[C@H](O)[C@H](O)[C@H]3O)nc2c1	·	·	·	–	–	·	·	·	·
O=C(c1ccccc1)c1ccc(OCC(O)CNCc2ccc(Cl)cc2)cc1 (stereo not drawn)	–	–	–	–	49	48	17	–	28
O=C(OCC(=O)N1CCN(c2ccccc2)CC1)c1ncc(Cl)c(Cl)c1Cl	–	–	–	–	–	·	·	·	·
COC(=O)c1ccc(Cl)c(NC(=O)CN(c2ccc(OC)cc2)S(=O)(=O)c2ccccc2)c1	–	–	–	–	–	·	·	·	·
O=C(N=C1SC2CS(=O)(=O)CC2N1c1ccc(F)c(Cl)c1)C1CCCO1 (stereo not drawn)	–	–	–	–	–	·	·	·	·
CCOC(=O)c1c(C)[nH]c(C)c1S(=O)(=O)N1c2ccccc2CC1C (stereo not drawn)	–	–	–	–	49	–	–	–	–
CC1(c2ccc(Cl)cc2)NC(=O)N(CC(=O)Nc2ccc3c(c2)OCO3)C1=O (stereo not drawn)	·	·	·	–	58.9	76.5	23.7	54.2	24.0
CCN(CC(=O)NCc1cccs1)C(=O)CCOc1ccccc1	–	·	·	–	–	·	·	·	·
O=C(CN1CCN(c2ccc(O)cc2)CC1)Nc1ccc2c(c1)OCCCO2	–	·	·	–	–	·	·	·	·
CC(=O)Nc1ccc(N2C(=O)c3cccc4c(O)ccc(c34)C2=O)cc1	–	–	–	–	173.7	63.4	65.1	–	39.3
Cc1ccc2nc(-c3ccncc3)cc(-c3ccccc3)c2c1	–	–	–	–	–	·	·	·	·
O=Cc1[nH]c2ccccc2c1N(C(=O)CCl)c1ccc([N+](=O)[O-])cc1	–	–	–	52	56	70	44	73	53
SMILES	VLA-4 inh	Platelet DG rel	Rce1 inh	TAAR1 antagonist	TAAR1 ag	TAAR1 ag conf	Ga16 ag counter	TAAR1 desens	Ga16 antag count
Cc1ccc(NC(=S)NCCc2c[nH]c3ccccc23)c(C)c1	–	–	–	–	–	·	·	·	·
Cc1ccc(OCc2nnc(SCC(=O)NC3CCCCC3)n2C)cc1	–	–	–	–	–	·	·	·	·
COc1cccc(C(C)(O)c2nc(-c3ccoc3)cs2)c1 (stereo not drawn)	·	·	·	–	–	·	·	·	·
N#Cc1ccc(OCCCN2CCC(C(O)(c3ccccc3)c3ccccc3)CC2)cc1	·	·	·	–	40.0	54.5	18.4	–	–
Cc1ccc(Cn2c(N)c(S(=O)(=O)c3cccs3)c3nc4ccccc4nc32)cc1	–	–	–	–	–	·	·	·	·
OC(c1ccccc1)(c1ccccc1)C1CCN(CCCOc2cccc(Cl)c2)CC1	·	·	·	50.0	39.5	42.3	26.7	–	49.5
CCOc1ccc(-c2noc(CCC(=O)NCCc3ccccc3)n2)cc1OC	–	–	–	–	–	·	·	·	·
O=[N+]([O-])c1cccc(-c2noc(-c3cccs3)n2)c1	–	–	–	–	–	·	·	·	·
Clc1ccc(-c2ccc(C=Nc3ccc(N4CCOCC4)cc3)o2)cc1	–	–	–	–	54	–	15	–	–
Cc1cccn2c(CNCCc3ccccn3)c(C(=O)N3CCOCC3)nc12	–	–	–	–	49	68	–	–	–
OC(c1cc(C(F)(F)F)nc2c(Cl)cc(Cl)cc12)C1CCCCN1 (stereo not drawn)	–	–	–	–	–	·	·	·	·
Cc1nn(CC(=O)NCCc2cccs2)c(=O)c2cc3ccccc3n12	–	–	–	–	48	38	–	–	–
OC(c1ccccc1)(c1ccccc1)C1CCN(CCCOc2ccc(C(F)(F)F)cc2)CC1	·	·	·	–	43.4	–	19.0	–	38.2
O=C(N=Nc1c(O)n(C2OC(=O)c3ccccc32)c2ccccc12)c1ccc(O)cc1 (stereo not drawn)	–	–	–	–	71.0	–	–	–	–
Nc1nc(-c2ccccn2)nc(N)c1Cc1ccc(Cl)cc1Cl	–	–	–	–	–	·	·	·	·
COc1ccc(-c2nc(-c3ccccc3)c(-c3cccs3)[nH]2)cc1OC	–	–	–	–	–	·	·	·	·
CCc1cc2ccccc2nc1SCC(=O)Nc1cc(C)on1	–	–	–	–	48	–	–	–	–
Cc1c(N2C(=O)C(=O)/C(=C(/O)c3ccc(Br)cc3)C2c2cccnc2)c(=O)n(-c2ccccc2)n1C (stereo not drawn)	–	–	·	–	–	·	·	·	·
O=C(CCCN1C(=O)/C(=C/c2cccs2)SC1=S)Nc1ccccn1	–	–	–	–	–	·	·	·	·
